Measurements from different studies.
Each line is one published result; the experiments were not run side by side.
Target: Serine/threonine-protein kinase Sgk1 (SGK1, Homo sapiens, UniProt O00141)
One construct used (O00141 1-431): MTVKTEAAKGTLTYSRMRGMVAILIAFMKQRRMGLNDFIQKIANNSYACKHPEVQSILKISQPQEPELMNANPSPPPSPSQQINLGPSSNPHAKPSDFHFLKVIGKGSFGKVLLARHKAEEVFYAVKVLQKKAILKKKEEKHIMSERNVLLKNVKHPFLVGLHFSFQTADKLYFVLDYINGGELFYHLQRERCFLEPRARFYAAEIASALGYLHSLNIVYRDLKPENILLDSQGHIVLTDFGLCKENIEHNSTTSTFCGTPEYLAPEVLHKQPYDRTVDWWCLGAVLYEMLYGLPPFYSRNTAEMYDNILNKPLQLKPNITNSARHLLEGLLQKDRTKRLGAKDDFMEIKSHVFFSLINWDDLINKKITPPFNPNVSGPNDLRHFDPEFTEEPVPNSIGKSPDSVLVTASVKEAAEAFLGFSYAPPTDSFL

| SMILES | effect on | technique | tested at | remaining binding [%] |
| --- | --- | --- | --- | --- |
| FC(F)(F)Oc1cccc(-c2cnc3ccc(-c4ccncc4)nn23)c1 | binding | competition with immobilised ligand | 5 µM | 75 |
| O=C(NCc1ncc(C(F)(F)F)cc1Cl)c1ccc2c(c1)C1(CCS(=O)(=O)CC1)[C@@H](C1CC1)N2S(=O)(=O)c1ccc(F)cc1 | cell-free assay | competition with immobilised ligand | 1 µM | 77 |
| CN(CCCC(F)(F)F)c1nccc(-c2cnn3ncccc23)n1 | binding | – | 1 µM | 85 |
| O=C(NCCCN1CCOCC1)c1ccc(Nc2ncc(Cl)c(-c3ccc(Cl)s3)n2)cc1 | binding | competition with immobilised ligand | 1 µM | 5.8 |
| Nc1ncc2c(n1)-c1c([nH]c3ccc(C#CC4CC4)cc13)CCCC2 | binding | competition with immobilised ligand | 1 µM | 88 |
| CC(=O)Nc1c(C(C)=O)c(=O)n(C)c2nc(-c3ccc(Cl)cc3Cl)c(-c3ccc(Cl)cc3)cc12 | cell-free assay | competition with immobilised ligand | 1 µM | 100 |
| O=C(Nc1c[nH]nc1C(=O)NC1CCNCC1)c1cc(F)cc(F)c1 | binding | competition with immobilised ligand | 1 µM | 100 |
| CN(C)CC#Cc1ccc(OCCCc2sc(N3CCc4cccc(C(=O)Nc5nc6ccccc6s5)c4C3)nc2C(=O)O)c(F)c1 | cell-free assay | competition with immobilised ligand | 1 µM | 100 |
| CC1CCCN1c1nccc(-c2cnn3ncccc23)n1 (stereo not shown) | binding | – | 1 µM | 86 |
| O=C(c1ccc(Nc2nccc(-c3cc4ccccc4s3)n2)cc1)N1CCC(N2CCCC2)CC1 | binding | competition with immobilised ligand | 1 µM | 1.1 |
| CN(C)C(=O)Cn1cc(-c2nc([C@@](C)(c3ccc(-c4cnc(N)nc4)cc3)C3CC3)no2)cn1 | cell-free assay | competition with immobilised ligand | 1 µM | 91 |
| O=C(c1ccc(Nc2ncc(Cl)c(-c3ccc(Cl)s3)n2)cc1)N1CCC(N2CCCC2)CC1 | binding | competition with immobilised ligand | 1 µM | 0.1 |
| CNCc1ccccc1-c1csc([C@H](C)Nc2nc(C)nc3cc(OC)c(OC)cc23)c1 | cell-free assay | competition with immobilised ligand | 1 µM | 91 |
| C[C@H]1CCN(c2nccc(-c3cnn4ncccc34)n2)C1 | binding | – | 1 µM | 68 |
| CC1=C(C#N)[C@@H](c2ccc3[nH]nc(C)c3c2)C(C#N)=C(c2ccc(Cl)cc2)N1 | cell-free assay | competition with immobilised ligand | 1 µM | 100 |
| COc1ncc2cc3ccccc3nc2c1C#N | cell-free assay | competition with immobilised ligand | 5 µM | 94 |
| CN(c1nccc(-c2cnn3ncccc23)n1)C1CC1 | binding | – | 1 µM | 100 |
| CNC(=O)[C@@H]1CC[C@@H](n2c(-c3ccc4cnccc4c3)nc3ccc(C(=O)NCc4cccc(C(N)=O)c4)cc32)C1 | binding | competition with immobilised ligand | 1 µM | 94 |
| N[C@H]1CCN(c2nccc(-c3cnn4ncccc34)n2)C1 | binding | – | 1 µM | 91 |
| CS(=O)(=O)c1cc(C2(NC(=O)c3cncc4c3cnn4-c3ccc(F)cc3)CC2)ccn1 | cell-free assay | competition with immobilised ligand | 1 µM | 97 |
| COc1ccnn2ncc(-c3ccnc(N(C)C)n3)c12 | binding | – | 1 µM | 80 |
| CCN1CCN(Cc2ccc(C(=O)Nc3ccc(C)c(Oc4ccc5c(c4)CC(=O)N5)c3)cc2C(F)(F)F)CC1 | binding | competition with immobilised ligand | 1 µM | 79 |
